This note sets out measurements from ChEMBL document CHEMBL1147752, “Pyrazoloheteroaryls: novel p38alpha MAP kinase inhibiting scaffolds with oral activity” (Bioorg Med Chem Lett, 2006).

One series deals with Mus musculus. As to the kind of experiment: Inhibition of LPS-induced TNFalpha release in mouse at 20 mg/kg, po. It is filed as functional. Conditions: OF1. Summed up:
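Female OF1 mice, eight weeks old, given compound orally by gavage as a DMSO/cornoil solution at 20 mg/kg. One hour after dosing, LPS (20 mg/kg) injected iv to stimulate TNF-α release into plasma. Blood collected one hour later; plasma TNF-α measured by mouse-specific ELISA; reported as % inhibition.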

The target of series [1] is Mitogen-activated protein kinase 14 (Mus musculus, UniProt P47811). As to the kind of experiment: Inhibitory activity against murine p38-alpha MAPK. Summed up:
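Kinase assay with phosphorylated His-tagged p38α MAP kinase of murine origin (10 ng/well). Substrate was immobilised GST-ATF-2, with 120 µM cold ATP present. Result expressed as IC50 (nM).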

Series [2] deals with Rattus norvegicus. Briefly: Inhibition of adjuvant-induced arthritis in rat at 25 mg/kg, po. The class given is functional. Conditions: Wistar. Summed up:
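Female Wistar rats immunized with Mycobacterium tuberculosis on day 0. Compound dosed orally at 25 mg/kg twice daily from day 14 to day 20. Joint swelling measured on day 20; paw swelling inhibition expressed as %.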

The subject of series [3] is Rattus norvegicus. As to the kind of experiment: Inhibition of collagen-induced arthritis in rat at 10 mg/kg, po. It is filed as functional. Put shortly: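 Collagen-induced arthritis in rats. Compounds given orally once daily (q.d.) for 10 days; swelling inhibition recorded.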
For series [4], the target named is Hepatocyte growth factor receptor (Homo sapiens, UniProt P08581). Briefly: Inhibitory activity against c-Met.
For series [5], the target named is T1, Receptor tyrosine-protein kinase erbB-2 (Homo sapiens, UniProt P04626). Briefly: Inhibitory activity against HER2.
T1 sequence (P04626 whole entry): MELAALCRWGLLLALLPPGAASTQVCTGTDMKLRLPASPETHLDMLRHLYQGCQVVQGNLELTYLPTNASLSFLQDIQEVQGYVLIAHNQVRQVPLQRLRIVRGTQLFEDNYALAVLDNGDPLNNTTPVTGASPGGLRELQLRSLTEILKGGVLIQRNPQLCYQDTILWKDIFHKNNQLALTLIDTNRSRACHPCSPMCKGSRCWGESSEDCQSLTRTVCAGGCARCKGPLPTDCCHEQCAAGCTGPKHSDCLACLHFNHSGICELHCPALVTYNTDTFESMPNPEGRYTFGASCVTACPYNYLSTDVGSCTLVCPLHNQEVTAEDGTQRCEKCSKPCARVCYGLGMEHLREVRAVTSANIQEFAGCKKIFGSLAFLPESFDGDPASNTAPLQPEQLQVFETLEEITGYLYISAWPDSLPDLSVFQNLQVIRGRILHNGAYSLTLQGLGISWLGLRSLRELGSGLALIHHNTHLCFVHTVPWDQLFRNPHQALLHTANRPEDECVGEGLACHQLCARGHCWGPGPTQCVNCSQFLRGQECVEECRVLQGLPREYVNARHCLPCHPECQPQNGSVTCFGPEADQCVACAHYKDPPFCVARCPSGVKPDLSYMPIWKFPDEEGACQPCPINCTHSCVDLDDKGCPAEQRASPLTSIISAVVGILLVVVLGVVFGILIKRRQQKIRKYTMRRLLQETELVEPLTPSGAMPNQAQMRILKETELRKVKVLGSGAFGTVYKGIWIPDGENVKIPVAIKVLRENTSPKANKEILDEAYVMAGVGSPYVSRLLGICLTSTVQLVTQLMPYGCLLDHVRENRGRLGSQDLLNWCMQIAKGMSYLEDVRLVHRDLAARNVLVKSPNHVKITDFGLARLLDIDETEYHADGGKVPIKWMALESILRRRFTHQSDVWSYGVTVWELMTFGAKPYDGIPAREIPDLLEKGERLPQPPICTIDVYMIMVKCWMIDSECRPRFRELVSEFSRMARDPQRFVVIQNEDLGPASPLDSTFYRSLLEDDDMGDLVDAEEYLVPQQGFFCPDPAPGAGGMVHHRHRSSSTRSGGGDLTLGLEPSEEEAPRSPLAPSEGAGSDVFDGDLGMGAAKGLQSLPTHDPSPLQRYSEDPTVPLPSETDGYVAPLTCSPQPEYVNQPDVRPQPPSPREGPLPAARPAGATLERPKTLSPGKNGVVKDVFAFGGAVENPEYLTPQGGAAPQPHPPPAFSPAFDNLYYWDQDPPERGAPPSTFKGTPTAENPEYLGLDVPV
Series [6] is described as follows: AUC in rat. It is filed as ADME, organism-based. Conditions: plasma.
The target in series [7] is T2, Epidermal growth factor receptor (Homo sapiens, UniProt P00533). As to the kind of experiment: Inhibitory activity against HER1.
T2 sequence (P00533 whole entry): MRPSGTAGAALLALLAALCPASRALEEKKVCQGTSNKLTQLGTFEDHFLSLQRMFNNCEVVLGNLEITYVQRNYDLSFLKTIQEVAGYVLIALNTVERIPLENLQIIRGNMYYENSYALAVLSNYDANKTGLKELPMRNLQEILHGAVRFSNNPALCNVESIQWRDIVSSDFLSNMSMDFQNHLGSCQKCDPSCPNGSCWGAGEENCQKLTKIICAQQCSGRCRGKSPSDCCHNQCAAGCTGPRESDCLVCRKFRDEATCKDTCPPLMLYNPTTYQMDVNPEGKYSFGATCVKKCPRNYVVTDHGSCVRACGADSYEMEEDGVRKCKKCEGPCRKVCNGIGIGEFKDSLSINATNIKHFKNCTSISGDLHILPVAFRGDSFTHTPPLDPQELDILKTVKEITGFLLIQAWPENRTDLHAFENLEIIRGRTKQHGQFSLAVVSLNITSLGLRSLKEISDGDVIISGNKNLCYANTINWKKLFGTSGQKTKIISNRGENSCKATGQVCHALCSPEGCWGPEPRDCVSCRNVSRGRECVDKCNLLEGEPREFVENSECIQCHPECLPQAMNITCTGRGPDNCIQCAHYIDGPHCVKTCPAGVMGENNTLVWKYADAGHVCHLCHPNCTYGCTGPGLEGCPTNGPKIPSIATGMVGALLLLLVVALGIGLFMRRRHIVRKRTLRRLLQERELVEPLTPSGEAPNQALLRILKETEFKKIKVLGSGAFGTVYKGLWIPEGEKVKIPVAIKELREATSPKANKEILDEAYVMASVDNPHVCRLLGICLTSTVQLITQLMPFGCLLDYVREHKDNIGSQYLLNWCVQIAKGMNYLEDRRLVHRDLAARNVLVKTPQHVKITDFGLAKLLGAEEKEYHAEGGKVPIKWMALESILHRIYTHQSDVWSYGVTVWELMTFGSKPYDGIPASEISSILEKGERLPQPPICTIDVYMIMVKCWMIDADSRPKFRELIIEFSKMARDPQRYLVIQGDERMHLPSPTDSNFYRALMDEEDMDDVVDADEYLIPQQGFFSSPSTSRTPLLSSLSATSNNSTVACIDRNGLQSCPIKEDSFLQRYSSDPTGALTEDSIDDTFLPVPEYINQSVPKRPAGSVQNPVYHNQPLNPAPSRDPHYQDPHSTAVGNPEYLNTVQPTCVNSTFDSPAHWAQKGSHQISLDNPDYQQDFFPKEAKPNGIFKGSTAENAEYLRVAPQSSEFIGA
For series [8], the target named is RAF proto-oncogene serine/threonine-protein kinase (Homo sapiens) (UniProt P04049). Briefly: Inhibition of c-Raf at 10 uM.
For series [9], the target named is T3, Fibroblast growth factor receptor (Homo sapiens, UniProt P22607+P11362+P22455+P21802). Briefly: Inhibitory activity against FGFR. The class given is protein assay.
Series [10] is described as follows: Oral bioavailability in rat. It is filed as ADME, organism-based. Conditions: in vivo.
For series [11], the target named is Insulin-like growth factor 1 receptor (Homo sapiens) (UniProt P08069). Briefly: Inhibition of IGF1R at 10 uM.
Insulin-like growth factor 1 receptor (Homo sapiens), sequence (P08069 31-736 limits assumed): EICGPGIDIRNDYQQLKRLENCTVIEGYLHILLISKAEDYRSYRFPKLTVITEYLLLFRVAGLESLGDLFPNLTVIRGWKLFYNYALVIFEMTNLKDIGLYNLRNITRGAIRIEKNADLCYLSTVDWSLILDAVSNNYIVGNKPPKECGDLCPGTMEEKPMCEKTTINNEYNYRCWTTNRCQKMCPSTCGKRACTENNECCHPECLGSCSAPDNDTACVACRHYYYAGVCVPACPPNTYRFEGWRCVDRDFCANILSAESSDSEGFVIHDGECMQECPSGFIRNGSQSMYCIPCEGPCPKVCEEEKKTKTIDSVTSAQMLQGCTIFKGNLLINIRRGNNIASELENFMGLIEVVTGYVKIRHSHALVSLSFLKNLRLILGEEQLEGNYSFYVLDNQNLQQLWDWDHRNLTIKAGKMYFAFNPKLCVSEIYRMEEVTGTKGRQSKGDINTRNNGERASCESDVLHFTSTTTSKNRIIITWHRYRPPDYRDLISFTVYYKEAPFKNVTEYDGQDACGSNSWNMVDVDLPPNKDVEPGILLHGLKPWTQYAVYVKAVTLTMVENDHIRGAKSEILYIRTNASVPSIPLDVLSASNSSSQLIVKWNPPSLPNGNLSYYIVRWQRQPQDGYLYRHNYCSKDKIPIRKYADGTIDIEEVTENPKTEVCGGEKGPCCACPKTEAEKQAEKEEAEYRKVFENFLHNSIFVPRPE
Insulin-like growth factor 1 receptor (Homo sapiens), sequence (P08069 741-1367 limits assumed): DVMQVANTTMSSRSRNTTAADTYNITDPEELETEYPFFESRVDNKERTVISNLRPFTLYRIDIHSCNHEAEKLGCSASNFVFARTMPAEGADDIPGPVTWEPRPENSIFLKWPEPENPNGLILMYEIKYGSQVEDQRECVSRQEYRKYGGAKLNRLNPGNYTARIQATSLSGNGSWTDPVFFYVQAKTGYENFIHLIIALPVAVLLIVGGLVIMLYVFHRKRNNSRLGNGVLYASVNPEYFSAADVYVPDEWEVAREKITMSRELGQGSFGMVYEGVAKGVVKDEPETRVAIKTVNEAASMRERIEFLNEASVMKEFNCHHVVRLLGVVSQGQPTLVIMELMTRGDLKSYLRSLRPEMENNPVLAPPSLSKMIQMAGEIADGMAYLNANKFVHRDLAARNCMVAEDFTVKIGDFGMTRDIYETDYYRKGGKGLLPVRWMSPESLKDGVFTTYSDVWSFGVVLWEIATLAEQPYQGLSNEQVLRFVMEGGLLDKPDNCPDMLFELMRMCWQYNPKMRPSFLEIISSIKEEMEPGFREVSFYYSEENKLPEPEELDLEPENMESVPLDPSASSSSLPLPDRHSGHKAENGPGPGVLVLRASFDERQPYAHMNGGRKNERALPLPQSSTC
The target of series [12] is Mitogen-activated protein kinase 9 (Homo sapiens, UniProt P45984). As to the kind of experiment: Inhibitory activity against JNK2.
Mitogen-activated protein kinase 9, sequence (P45984 whole entry): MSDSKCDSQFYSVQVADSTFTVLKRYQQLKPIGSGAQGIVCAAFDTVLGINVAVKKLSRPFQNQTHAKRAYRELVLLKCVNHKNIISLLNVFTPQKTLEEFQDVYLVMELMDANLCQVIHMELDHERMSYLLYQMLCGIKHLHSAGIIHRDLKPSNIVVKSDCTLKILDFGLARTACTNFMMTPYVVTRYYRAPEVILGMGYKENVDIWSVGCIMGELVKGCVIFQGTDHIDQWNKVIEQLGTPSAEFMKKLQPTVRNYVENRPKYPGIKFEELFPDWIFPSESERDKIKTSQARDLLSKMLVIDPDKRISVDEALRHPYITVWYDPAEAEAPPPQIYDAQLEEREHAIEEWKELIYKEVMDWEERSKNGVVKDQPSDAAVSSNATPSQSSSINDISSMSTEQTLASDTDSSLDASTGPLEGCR
Series [13] is described as follows: Half life in rat. The class given is ADME, organism-based. As to conditions: in vivo.
Series [14] can be described thus: Cmax in rat administered at 1 mg/kg, po. The class given is ADME, organism-based. Details: dose 1 mg/kg, route oral. Conditions: in vivo.
Series [15] deals with Cyclin-dependent kinase 1 (Homo sapiens) (UniProt P06493). Briefly: Inhibition of CDK1 at 10 uM.
Cyclin-dependent kinase 1 (Homo sapiens), sequence (P06493 whole entry, looked up): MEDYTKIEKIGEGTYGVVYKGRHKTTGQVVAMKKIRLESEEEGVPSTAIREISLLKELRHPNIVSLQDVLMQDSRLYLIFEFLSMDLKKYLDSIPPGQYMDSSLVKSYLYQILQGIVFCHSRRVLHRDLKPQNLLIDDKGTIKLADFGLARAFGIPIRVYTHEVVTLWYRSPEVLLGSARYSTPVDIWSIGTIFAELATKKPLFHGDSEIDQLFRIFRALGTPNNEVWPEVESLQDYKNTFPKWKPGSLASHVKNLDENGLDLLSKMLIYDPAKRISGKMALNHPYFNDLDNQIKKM
Series [16] deals with Mast/stem cell growth factor receptor Kit (Homo sapiens) (UniProt P10721). Briefly: Inhibition of c-Kit at 10 uM.
In series [17] the target is T1, Receptor tyrosine-protein kinase erbB-2. Briefly: Inhibition of HER2 at 10 uM.
In series [18] the target is T2, Epidermal growth factor receptor. As to conditions: 10 uM.
Series [19] has as its target T3, Fibroblast growth factor receptor. As to the kind of experiment: Inhibition of FGFR at 10 uM. The class given is protein assay.

Where only a bound is given, the exact number is not on record here.

Broadly, the inhibition in vivo is the drop in the measured response relative to a control, in per cent. The IC50 is the concentration needed to halve the response being measured. Usually AUC stands for concentration integrated over time. The inhibition is the relative decrease from the control value, in per cent. As usually defined, the bioavailability is the share of a dose that reaches the circulation, judged against a reference dose that is usually intravenous. Higher therefore signals good availability. One may read the half-life as the time in which the quantity being followed falls by half. High values mean slow loss, low ones fast loss. The Cmax is the highest concentration seen after dosing.

Mitogen-activated protein kinase 14, sequence (P47811 whole entry): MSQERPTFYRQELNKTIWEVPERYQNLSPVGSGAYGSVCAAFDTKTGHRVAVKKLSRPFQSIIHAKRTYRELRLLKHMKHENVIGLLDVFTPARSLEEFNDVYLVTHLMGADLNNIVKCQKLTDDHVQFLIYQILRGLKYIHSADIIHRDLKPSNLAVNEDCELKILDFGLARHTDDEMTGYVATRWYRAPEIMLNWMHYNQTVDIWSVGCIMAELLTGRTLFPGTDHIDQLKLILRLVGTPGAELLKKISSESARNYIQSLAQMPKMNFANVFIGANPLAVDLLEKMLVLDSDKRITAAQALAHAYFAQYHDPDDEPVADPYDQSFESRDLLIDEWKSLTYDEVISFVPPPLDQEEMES

With `COc1ccc(CCC(C)(C)N)cc1-c1[nH]nc2nc(Nc3ccc(F)cc3F)cnc12`, the inhibition in vivo at 20 mg/kg in the series on Mus musculus is 0%. Half-maximal inhibition in [1] (IC50) was put at 29 nM.
Turning to `COc1ccc(C#CC(C)(C)N)cc1-c1[nH]nc2nc(Nc3ccc(F)cc3F)ncc12`, 20 mg/kg produced 85% inhibition in vivo in the series with Mus musculus. Further, the inhibition in vivo at 25 mg/kg with Rattus norvegicus [2] was 69%. This molecule had an inhibition in vivo at 10 mg/kg in the series with Rattus norvegicus [3] of 75%. Also, the IC50 was found to be 1500 nM in series [4]; 5000 nM in [5]; 12 nM in [1]; 5200 nM in series [7]; 10000 nM in series [9]; 8300 nM in series [12]. Also, the AUC in series [6] was found to be 512 ng·h/mL. Moreover, the inhibition in series [8] and in [11] was 0% each time. For the same molecule, the bioavailability in [10] came out at 16%.
Molecule `COc1ccc(CNC2CCCC2)cc1-c1[nH]nc2nc(Nc3ccc(F)cc3F)ccc12` yielded an inhibition in vivo at 20 mg/kg with Mus musculus of 38%. Also, the IC50 in series [1] was found to be 58 nM.
In the series on Mus musculus, `COc1ccc(C#CCN2CCN(C)CC2)cc1-c1[nH]nc2nc(Nc3ccc(F)cc3F)ncc12` returned an inhibition in vivo at 20 mg/kg of 96%. The molecule also registered an IC50 in series [1] of 0.9 nM.
`COc1ccc(C#CC(C)(C)N)cc1-c1[nH]nc2nc(Nc3ccc(F)cc3F)cnc12` returned an inhibition in vivo at 20 mg/kg with Mus musculus of 98%. For the same molecule, the inhibition in vivo at 25 mg/kg with Rattus norvegicus [2] is 37%. For the same molecule, in series [13], the half-life is 2.6 h. This molecule also had an IC50 in series [1] of 10 nM. The bioavailability in series [10] was 9%.
As for `COc1ccc(CCCN2CCN(C)CC2)cc1-c1[nH]nc2nc(Nc3ccc(F)cc3F)ncc12`, in the series on Mus musculus, at 20 mg/kg the inhibition in vivo was 73%. In [1], this molecule gave a half-maximal inhibitory concentration (IC50) of 14 nM.
Molecule `COc1ccc(C(=O)NC2CCOCC2)cc1-c1[nH]nc2nc(Nc3ccc(F)cc3F)ccc12` had an inhibition in vivo at 20 mg/kg in the series on Mus musculus of 97%. Further, in the series with Rattus norvegicus [2], the inhibition in vivo at 25 mg/kg amounted to 28%. Moreover, the half-life in series [13] is 1.4 h. Besides, the IC50 in series [1] amounted to 0.7 nM. The Cmax in series [14] turned out to be 6 nM. The same molecule came in with a bioavailability in series [10] of 22%.
`COc1ccc(CNC2CCOCC2)cc1-c1n[nH]c2nc(Nc3ccc(F)cc3F)ccc12` had an inhibition in vivo at 20 mg/kg in the series on Mus musculus of 80%. Moreover, the inhibition in vivo at 25 mg/kg with Rattus norvegicus [2] came to 46%. Moreover, the inhibition in vivo at 10 mg/kg with Rattus norvegicus [3] was 10%. In series [1], this molecule yielded an IC50 of 94 nM.
Molecule `COc1ccc(C#CC(C)(C)O)cc1-c1[nH]nc2nc(Nc3ccc(F)cc3F)ncc12` yielded an inhibition in vivo at 20 mg/kg in the series on Mus musculus of 98%. Moreover, in the series with Rattus norvegicus [2], the inhibition in vivo at 25 mg/kg was determined as 34%. Further, in [1], the IC50 came to 19 nM.
On to `COc1ccc(C#CCN(C)C)cc1-c1[nH]nc2nc(Nc3ccc(F)cc3F)ncc12`, for which, in the series on Mus musculus, the inhibition in vivo at 20 mg/kg was 96%. This molecule showed an IC50 in series [1] of 0.6 nM.
As for `COc1ccc(C#CC(C)(C)N)cc1-c1[nH]nc2nc(Nc3ccc(F)cc3F)ccc12`, the inhibition in vivo at 20 mg/kg in the series with Mus musculus worked out at 98%. Moreover, the inhibition in vivo at 25 mg/kg with Rattus norvegicus [2] worked out at 49%. In addition, 10 mg/kg produced 85% inhibition in vivo with Rattus norvegicus [3]. The figures for the IC50 in series [1] and in series [12] were 20 nM and 100000 nM, respectively. The molecule further had an AUC in series [6] of 422 ng·h/mL. The peak level in [14] (Cmax) was 52 nM. Besides, the inhibition in series [15] and in series [11] was 0% in each case. For the same molecule, the bioavailability in [10] amounted to 95%.
In the series on Mus musculus, `COc1ccc(CCC(C)(C)O)cc1-c1[nH]nc2nc(Nc3ccc(F)cc3F)cnc12` came in with an inhibition in vivo at 20 mg/kg of 94%. In addition, in series [1], half-maximal inhibition (IC50) was put at 21 nM.
Molecule `COc1ccc(C(=O)N2CCNCC2)cc1-c1[nH]nc2nc(Nc3ccc(F)cc3F)ccc12` had an inhibition in vivo at 20 mg/kg with Mus musculus of 3%. In series [1], this molecule gave an IC50 of 280 nM.
Take `COc1ccc(CCC(C)(C)N)cc1-c1[nH]nc2nc(Nc3ccc(F)cc3F)ncc12`: in the series on Mus musculus, at 20 mg/kg the inhibition in vivo was 68%. The molecule further showed an IC50 in series [1] of 43 nM.
The molecule `COc1ccc(C(=O)NC2CCCC2)cc1-c1[nH]nc2nc(Nc3ccc(F)cc3F)ccc12` displayed an inhibition in vivo at 20 mg/kg with Mus musculus of 97%. In addition, the inhibition in vivo at 25 mg/kg in the series with Rattus norvegicus [2] worked out at 34%. The molecule also gave a half-life in series [13] of 1.6 h. In addition, the IC50 in series [1] stood at 5 nM. In series [14], this molecule yielded a Cmax of 6 nM. Besides, the bioavailability in [10] was determined as 26%.
`COc1ccc(CCCN(C)C)cc1-c1[nH]nc2nc(Nc3ccc(F)cc3F)ncc12` yielded an inhibition in vivo at 20 mg/kg in the series on Mus musculus of 93%. The IC50 in series [1] was 11 nM.
Molecule `COc1ccc(C(=O)O)cc1-c1[nH]nc2nc(Nc3ccc(F)cc3F)ccc12` yielded an IC50 in [1] of 200 nM.
Regarding `COc1ccc(CCC(C)(C)O)cc1-c1[nH]nc2nc(Nc3ccc(F)cc3F)ncc12`, the inhibition in vivo at 20 mg/kg with Mus musculus worked out at 98%. The inhibition in vivo at 25 mg/kg in the series on Rattus norvegicus [2] is 36%. Also, in series [1], inhibition was half-maximal at 47 nM (IC50).
The molecule `COc1ccc(C#CC(C)(C)O)cc1-c1[nH]nc2nc(Nc3ccc(F)cc3F)cnc12` gave an inhibition in vivo at 20 mg/kg with Mus musculus of 98%. Besides, the inhibition in [16] is 0%; in series [17], 0%; in series [18], 0%; in series [19] it was -5%. For the same molecule, the inhibition in vivo at 25 mg/kg in the series with Rattus norvegicus [2] is 41%. Testing at 10 mg/kg with Rattus norvegicus [3] gave an inhibition in vivo of 57%. Further, the 50% inhibitory concentration (IC50) in series [1] is 7 nM; in series [12], over 100000 nM. The molecule also returned a maximum concentration (Cmax) in series [14] of 160 nM. The bioavailability in [10] came out at 22%.
Take `COc1ccc(CCC(C)(C)N)cc1-c1[nH]nc2nc(Nc3ccc(F)cc3F)ccc12`: 20 mg/kg produced 78% inhibition in vivo in the series with Mus musculus. For the same molecule, the inhibition in vivo at 25 mg/kg with Rattus norvegicus [2] turned out to be 9%. Besides, in series [1], the IC50 is 33 nM. Also, in series [14], the peak level (Cmax) was 11 nM. This molecule yielded a bioavailability in series [10] of 20%.
